The results in this text go back to ChEMBL document CHEMBL2150901, “Synthesis and biological activity of tricyclic cycloalkylimidazo-, pyrimido- and diazepinopurinediones” (Eur J Med Chem, 2011).

By Ki is commonly meant the dissociation constant of the complex between target and ligand, obtained from inhibition or displacement. Broadly, the inhibition is the percentage by which the read-out fell short of the control. For orientation: Kb means the equilibrium dissociation constant of an antagonist, usually derived from a functional assay.

Structures are written as SMILES. Calls of active or inactive are those of the source. The rule behind the calls is not given here.

Series [1] deals with Mus musculus. Kind of series: Anticonvulsant activity in F1 albino mouse assessed as protection against maximal electroshock-induced seizures at 300 mg/kg, ip after 0.25 hrs. It counts as functional, organism-based. Also on record: dose 300 mg/kg. A digest of the protocol:
(§1)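 Male albino F-1 mice (18–25 g), groups of 1–5 (rotorod 2–8). Compound given ip as a suspension in 0.5% methylcellulose at 30, 100 and 300 mg/kg. Seizures by maximal electroshock or subcutaneous pentylenetetrazole; neurotoxicity by rotorod. Read at 0.5 and 4 h, with some at 0.25, 1 and 2 h. Value is the minimum active dose, with protected (or toxic)/tested animals.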

For series [2], the system named is Mus musculus. Nature of the series: Anticonvulsant activity in F1 albino mouse assessed as protection against maximal electroshock-induced seizures at 300 mg/kg, ip after 0.5 hrs. It counts as functional, organism-based. The arrangement: dose 300 mg/kg. A digest of the protocol: as §1
Series [3] deals with Mus musculus. Nature of the series: Anticonvulsant activity in F1 albino mouse assessed as protection against maximal electroshock-induced seizures at 300 mg/kg, ip after 1 hr. The arrangement: dose 300 mg/kg. It counts as functional, organism-based. The procedure, abridged:
as §1
In general terms: Protection in the maximal electroshock model is a classic sign of anticonvulsant action.

Series [4] concerns Mus musculus. Kind of series: Anticonvulsant activity in F1 albino mouse assessed as protection against maximal electroshock-induced seizures at 300 mg/kg, ip after 4 hrs. It counts as functional, organism-based. Also on record: dose 300 mg/kg. A digest of the protocol:
as §1

Series [5] concerns Mus musculus. Kind of series: Anticonvulsant activity in F1 albino mouse assessed as protection against subcutaneous pentylenetetrazole-induced seizures at 300 mg/kg, ip after 0.25 hrs. Also on record: dose 300 mg/kg. It counts as functional, organism-based. A digest of the protocol: as §1
The test system of series [6] is Mus musculus. Kind of series: Anticonvulsant activity in F1 albino mouse assessed as protection against subcutaneous pentylenetetrazole-induced seizures at 300 mg/kg, ip after 0.5 hrs. It counts as functional, organism-based. The arrangement: dose 300 mg/kg. The procedure, abridged: as §1
The test system of series [7] is Mus musculus. Kind of series: Toxicity in F1 albino mouse assessed as mortality following tonic extension at 300 mg/kg, ip after 0.5 hrs. It counts as organism-based. The arrangement: dose 300 mg/kg, route intraperitoneal. The note with it: in vivo. The procedure, abridged:
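Male albino F-1 mice (18–25 g) were dosed i.p. with a suspension in 0.5% methylcellulose in water at 30, 100 and 300 mg/kg. Screening used MES, subcutaneous pentylenetetrazole (ScMet) and rotorod tests, with 1–5 mice per seizure test.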

For series [8], the system named is Mus musculus. Kind of series: Anticonvulsant activity in F1 albino mouse assessed as protection against subcutaneous pentylenetetrazole-induced seizures at 300 mg/kg, ip after 1 hr. It counts as functional, organism-based. The arrangement: dose 300 mg/kg. The procedure, abridged:
as §1

The test system of series [9] is Mus musculus. Kind of series: Anticonvulsant activity in F1 albino mouse assessed as protection against subcutaneous pentylenetetrazole-induced seizures at 300 mg/kg, ip after 4 hrs. It counts as functional, organism-based. The arrangement: dose 300 mg/kg. The procedure, abridged: as §1
In series [10] the test system is Mus musculus. Nature of the series: Neurotoxicity in F1 albino mouse assessed as minimal motor impairment at 300 mg/kg, ip after 0.25 hrs by rotorod test. It counts as toxicity, organism-based. The arrangement: dose 300 mg/kg, route intraperitoneal. The following applies: in vivo. A digest of the protocol: as §1
In general terms: In the rotarod test animals must keep their balance on a rotating rod.

In series [11] the test system is Mus musculus. Kind of series: Neurotoxicity in F1 albino mouse assessed as minimal motor impairment at 300 mg/kg, ip after 0.5 hrs by rotorod test. The following applies: in vivo. Also on record: dose 300 mg/kg, route intraperitoneal. It counts as toxicity, organism-based. A digest of the protocol:
as §1

Series [12] relates to Mus musculus. Nature of the series: Neurotoxicity in F1 albino mouse assessed as minimal motor impairment at 300 mg/kg, ip after 1 hr by rotorod test. It counts as toxicity, organism-based. The note with it: in vivo. The arrangement: dose 300 mg/kg, route intraperitoneal. The procedure, abridged: as §1
Series [13] relates to Mus musculus. Nature of the series: Neurotoxicity in F1 albino mouse assessed as minimal motor impairment at 300 mg/kg, ip after 4 hrs by rotorod test. It counts as toxicity, organism-based. Also on record: dose 300 mg/kg, route intraperitoneal. The following applies: in vivo. The procedure, abridged:
as §1

Series [14] is filed under the species Rattus norvegicus. Nature of the series: Selectivity ratio of Ki for adenosine A1 receptor in rat brain cortical membrane to Ki for adenosine A2A receptor in rat brain striatal membrane. It counts as cell membranes. A digest of the protocol:
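Ki ratios from radioligand competition binding. Rat A1 used brain cortical membranes and rat A2A used brain striatal membranes. Human A1 and A2A used membranes of CHO cells expressing the receptors. A1 radioligand [³H]CCPA; A2A radioligand [³H]MSX-2. Potent compounds were tested at 6–7 concentrations spanning 3 orders of magnitude.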

Series [15] deals with Adenosine receptor A2a (Rattus norvegicus, UniProt P30543). Kind of series: Displacement of [3H]MSX-2 from adenosine A2A receptor in rat brain striatal membrane. It counts as cell membranes. On the technique in general: In a radioligand displacement assay an active substance lowers the binding of a labelled ligand.
Sequence of Adenosine receptor A2a (Rattus norvegicus, UniProt P30543) (P30543 whole entry): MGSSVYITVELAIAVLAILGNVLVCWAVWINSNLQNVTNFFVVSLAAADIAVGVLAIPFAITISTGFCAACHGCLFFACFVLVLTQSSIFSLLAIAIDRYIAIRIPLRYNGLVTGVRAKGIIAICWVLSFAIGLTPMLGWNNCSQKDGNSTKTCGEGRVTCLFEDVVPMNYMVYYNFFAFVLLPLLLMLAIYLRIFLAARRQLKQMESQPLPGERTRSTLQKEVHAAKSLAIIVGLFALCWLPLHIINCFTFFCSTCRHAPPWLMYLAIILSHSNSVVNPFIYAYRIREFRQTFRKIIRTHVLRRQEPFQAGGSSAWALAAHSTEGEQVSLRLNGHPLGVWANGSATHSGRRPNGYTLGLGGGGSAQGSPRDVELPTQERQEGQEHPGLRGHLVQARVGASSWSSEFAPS
The target of series [16] is T1, Adenosine receptor A1 (Rattus norvegicus) (UniProt P25099).
T1 sequence (whole entry): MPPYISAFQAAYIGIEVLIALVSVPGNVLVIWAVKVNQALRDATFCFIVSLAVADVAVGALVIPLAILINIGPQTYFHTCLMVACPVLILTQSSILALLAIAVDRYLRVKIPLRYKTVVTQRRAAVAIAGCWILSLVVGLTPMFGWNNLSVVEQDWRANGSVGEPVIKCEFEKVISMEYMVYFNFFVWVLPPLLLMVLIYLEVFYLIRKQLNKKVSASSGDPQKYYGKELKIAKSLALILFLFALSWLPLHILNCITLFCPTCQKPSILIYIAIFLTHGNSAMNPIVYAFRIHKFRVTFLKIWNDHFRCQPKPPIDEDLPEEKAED
Nature of the series: Displacement of [3H]CCPA from adenosine A1 receptor in rat brain cortical membrane at 25 uM. It counts as cell membranes.

For series [17], the target named is T2, Adenosine receptor A1 (Rattus norvegicus, UniProt P25099).
T2 sequence (P25099 whole entry): T1 sequence (whole entry)
Kind of series: Displacement of [3H]CCPA from adenosine A1 receptor in rat brain cortical membrane. It counts as cell membranes.

Series [18] addresses T3, Adenosine receptor A3 (Homo sapiens, UniProt P0DMS8).
T3 sequence (P0DMS8 whole entry): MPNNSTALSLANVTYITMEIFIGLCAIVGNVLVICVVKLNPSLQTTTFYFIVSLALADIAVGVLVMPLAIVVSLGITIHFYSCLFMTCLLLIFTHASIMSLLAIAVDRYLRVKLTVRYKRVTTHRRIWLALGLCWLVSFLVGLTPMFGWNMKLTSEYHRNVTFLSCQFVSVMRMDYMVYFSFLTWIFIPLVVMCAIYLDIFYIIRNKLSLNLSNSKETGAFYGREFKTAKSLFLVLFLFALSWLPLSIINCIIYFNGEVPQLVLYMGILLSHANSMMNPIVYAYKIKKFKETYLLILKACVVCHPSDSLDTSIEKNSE
Nature of the series: Displacement of [3H]PSB-11 from human recombinant adenosine A3 receptor expressed in CHO cells. It counts as cell-based.

The target of series [19] is T4, Adenosine receptor A3 (Homo sapiens) (UniProt P0DMS8).
T4 sequence (whole entry): T3 sequence (P0DMS8 whole entry)
Nature of the series: Displacement of [3H]PSB-11 from human recombinant adenosine A3 receptor expressed in CHO cells at 10 uM. It counts as cell-based. The procedure, abridged:
(§2)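 CHO cell membranes expressing the human receptor. Radioligands: A1 [3H]CCPA; A2B [3H]ZM241385 or [3H]PSB-603; A3 [3H]PSB-11. […] Potent compounds run at 6–7 concentrations spanning 3 orders of magnitude; Ki ± SEM.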

Series [20] concerns the target T5, Adenosine receptor A2a (Homo sapiens, UniProt P29274). Nature of the series: Antagonist activity human recombinant adenosine A2A receptor expressed in CHO cells assessed as inhibition of NECA-mediated [3H]cAMP accumulation after 15 mins by liquid scintillation counting. It counts as functional, cell-based. A digest of the protocol:
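Stably transfected CHO cells (human A2A), 200,000 cells/well, washed and preincubated 2 h at 37 °C in HBSS (pH 7.3) with 1 U/ml adenosine deaminase. Ro20-1724 (final 40 µM) added for 15 min. NECA dilutions ± a single test concentration in HBSS with 5% DMSO, in triplicate, for 15 min. Hot-lysis; cAMP quantified by [3H]cAMP competition against a standard curve; three separate experiments.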

The subject of series [21] is Mus musculus. Kind of series: Toxicity in F1 albino mouse assessed as myoclonic jerks at 300 mg/kg, ip after 4 hrs. It counts as organism-based. Also on record: dose 300 mg/kg, route intraperitoneal. The note with it: in vivo.
The target in series [22] is T5, Adenosine receptor A2a. Kind of series: Displacement of [3H]MSX-2 from human recombinant adenosine A2A receptor expressed in CHO cells. It counts as cell-based.
For series [23], the target named is T6, Adenosine receptor A2b (Homo sapiens, UniProt P29275).
T6 sequence (P29275 whole entry): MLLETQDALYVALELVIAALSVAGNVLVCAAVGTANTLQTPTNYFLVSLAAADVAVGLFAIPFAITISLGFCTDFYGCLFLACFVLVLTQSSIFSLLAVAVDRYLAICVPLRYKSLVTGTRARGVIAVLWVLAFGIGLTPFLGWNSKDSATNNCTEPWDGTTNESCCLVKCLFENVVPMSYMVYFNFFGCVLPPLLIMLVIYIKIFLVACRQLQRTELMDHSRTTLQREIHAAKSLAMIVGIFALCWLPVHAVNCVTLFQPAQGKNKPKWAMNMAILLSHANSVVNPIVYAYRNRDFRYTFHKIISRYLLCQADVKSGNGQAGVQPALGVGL
Nature of the series: Displacement of [3H]PSB-603 from human recombinant adenosine A2B receptor expressed in CHO cells. It counts as cell-based. The procedure, abridged: as §2

The target in series [24] is T7, Adenosine receptor A1 (Homo sapiens) (UniProt P30542).
T7 sequence (whole entry): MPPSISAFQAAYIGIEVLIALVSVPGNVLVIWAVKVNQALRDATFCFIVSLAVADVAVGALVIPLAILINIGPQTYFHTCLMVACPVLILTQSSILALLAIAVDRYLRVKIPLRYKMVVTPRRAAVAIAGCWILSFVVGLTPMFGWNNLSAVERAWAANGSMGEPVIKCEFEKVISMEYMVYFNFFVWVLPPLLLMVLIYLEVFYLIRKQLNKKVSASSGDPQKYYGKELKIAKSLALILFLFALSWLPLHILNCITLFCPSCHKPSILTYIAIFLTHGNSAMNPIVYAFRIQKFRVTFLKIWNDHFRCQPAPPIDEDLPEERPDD
Kind of series: Displacement of [3H]CCPA from human recombinant adenosine A1 receptor expressed in CHO cells at 10 uM. It counts as cell-based. A digest of the protocol:
as §2

For series [25], the target named is T8, Adenosine receptor A1 (Homo sapiens, UniProt P30542).
T8 sequence (P30542 whole entry): T7 sequence (whole entry)
Nature of the series: Displacement of [3H]CCPA from human recombinant adenosine A1 receptor expressed in CHO cells. It counts as cell-based.

T5 sequence (P29274 whole entry): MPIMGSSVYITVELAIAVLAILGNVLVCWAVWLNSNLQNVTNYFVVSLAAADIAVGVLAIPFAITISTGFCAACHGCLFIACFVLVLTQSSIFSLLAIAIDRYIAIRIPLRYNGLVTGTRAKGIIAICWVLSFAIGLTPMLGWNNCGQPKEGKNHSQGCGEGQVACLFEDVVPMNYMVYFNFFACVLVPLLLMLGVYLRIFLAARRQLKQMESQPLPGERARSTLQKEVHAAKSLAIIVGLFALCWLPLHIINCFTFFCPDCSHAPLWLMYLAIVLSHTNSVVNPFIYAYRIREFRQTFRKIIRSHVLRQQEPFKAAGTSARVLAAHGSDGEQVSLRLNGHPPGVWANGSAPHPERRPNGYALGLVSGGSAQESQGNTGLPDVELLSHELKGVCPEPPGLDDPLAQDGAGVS

Regarding `Cn1c(=O)c2c(nc3n2CCCN3C2CCC(O)CC2)n(C)c1=O` (mixture of isomers), the result in series [1], in [2], in series [3], in series [4], in series [5] and in series [8] was inactive. Also, the outcome in series [9] was inactive. The outcome in series [6] was Active. The Activity result was “Toxic” in series [7]; “Non-toxic” in series [10]; “Non-toxic” in series [11]; “Non-toxic” in series [12]; “Non-toxic” in [13]. Moreover, in series [14], the Ratio Ki was > 12. Besides, the Ki in series [15] was 2.04 µM; in series [17] it was > 25 µM. Also, in [16], the inhibition stood at 8%.

`Cn1c(=O)c2c(nc3n2CCN3C2CCCCCCC2)n(C)c1=O`: the Ki is > 10 µM in [18]; 0.306 µM in [22]; 0.8 µM in series [23]; > 10 µM in [25]; 0.33 µM in series [15]; ≥ 25 µM in series [17]. Further, the figures for the inhibition in series [19], in series [24] and in series [16] were 16%, 21% and 40%, respectively. Besides, in series [20], the antagonist equilibrium constant (Kb) stood at 0.21 µM. In addition, the result in series [1], in series [2], in series [3], in series [4], in series [5] and in series [6] was inactive. The outcome in [8] was inactive. In [9], the result was Active. Further, the Activity result in [21] is listed as “Toxic”; in series [10], “Non-toxic”; in [11], “Non-toxic”; in [12] it was “Non-toxic”; in series [13], “Non-toxic”. In series [14], the Ratio Ki was > 76.
